Results from ChEMBL document CHEMBL6115053, “Optimization and Characterization of N-Acetamide Indoles as Antimalarials That Target PfATP4” (J Med Chem, 2025).
Values after ≈ are worked out from the molar mass of the structure shown. Active and inactive are the calls of the source. The rule behind the calls is not given here.

Experiments:
Plasmodium falciparum [1] = assay: Antiplasmodial activity against asexual Plasmodium falciparum 3D7 infected in human […] cells assessed as reduction in parasite growth measured for 72 hrs by LDH assay; assay type: functional, organism-based; details: 3D7, 72 h
[2] = (§1) Cytotoxicity against human HepG2 cells assessed as inhibition of cell growth incubated for 48 hrs by celltiterglo assay; assay type: toxicity, cell-based; details: HepG2 cells
Plasmodium falciparum [3] = assay: Antiplasmodial activity against N-(2,6-difluorophenyl)-2-(6-(5-methyl-1,3,4-oxadiazol-2-yl)-1H-indol-1-yl)acetamide-resistant Plasmodium falciparum Dd2 harbouring ATP4 genome with 2.8 fold CNV; assay type: functional, organism-based
Plasmodium falciparum [4] = assay: Antiplasmodial activity against multidrug-resistant Plasmodium falciparum Dd2 harboring plasmodium falciparum ATP4 I398F/P990R/D1247Y mutant; assay type: functional, organism-based
Plasmodium falciparum [5] = assay: Antiplasmodial activity against Plasmodium falciparum 3D7; assay type: functional, organism-based
HepG2 [6] = assay: as §1; assay type: toxicity, cell-based; details: hepg2, 48 h
Plasmodium falciparum [7] = assay: Antiplasmodial activity against N-(2,6-difluorophenyl)-2-(6-(5-methyl-1,3,4-oxadiazol-2-yl)-1H-indol-1-yl)acetamide-resistant Plasmodium falciparum Dd2 harboring plasmodium falciparum ATP4 F156L mutant; assay type: functional, organism-based
Plasmodium falciparum [8] = assay: Antiplasmodial activity against N-(2,6-difluorophenyl)-2-(6-(5-methyl-1,3,4-oxadiazol-2-yl)-1H-indol-1-yl)acetamide-resistant Plasmodium falciparum Dd2 harboring plasmodium falciparum ATP4 D425E mutant; assay type: functional, organism-based
Plasmodium falciparum [9] = assay: Antiplasmodial activity against multidrug-resistant Plasmodium falciparum Dd2 harboring plasmodium falciparum ATP4 G358S mutant; assay type: functional, organism-based
Plasmodium falciparum [10] = assay: Antimalarial activity against trophozoite stage Plasmodium falciparum 3D7 at 10 times EC50 incubated for 48 hrs by SYBR Green dye based analysis; assay type: functional, organism-based
Plasmodium falciparum [11] = assay: Antiplasmodial activity against multidrug resistant Plasmodium falciparum Cam3.1 incubated for 48 hrs by SYBR staining based fluorometer assay; assay type: functional, organism-based; details: Cam3.1, 48 h
Plasmodium falciparum [12] = assay: Antimalarial activity against Plasmodium falciparum NF54 infected assessed as inhibition of male gamete formation incubated for 48 hrs by automated bright field microscopic analysis; assay type: functional, organism-based; details: NF54, 48 h
Plasmodium falciparum [13] = assay: Antiplasmodial activity against N-(2,6-difluorophenyl)-2-(6-(5-methyl-1,3,4-oxadiazol-2-yl)-1H-indol-1-yl)acetamide-resistant Plasmodium falciparum Dd2 harboring plasmodium falciparum ATP4 D425E mutant by SYBR green staining based analysis; assay type: functional, organism-based
Plasmodium falciparum [14] = assay: Antimalarial activity against Plasmodium falciparum NF54 infected assessed as inhibition of female gamete formation incubated for 48 hrs by automated bright field microscopic analysis; assay type: functional, organism-based; details: NF54, 48 h
[15] = target: T1, P-type sodium-transporting ATPase4 (Plasmodium falciparum (isolate 3D7), UniProt A0A143ZZK9); assay: Inhibition of Plasmodium falciparum 3D7 ATP4 assessed as increase in Na+ concentration in parasite cytosol measured for 60 mins; assay type: subcellular
T1 sequence (A0A143ZZK9 whole entry): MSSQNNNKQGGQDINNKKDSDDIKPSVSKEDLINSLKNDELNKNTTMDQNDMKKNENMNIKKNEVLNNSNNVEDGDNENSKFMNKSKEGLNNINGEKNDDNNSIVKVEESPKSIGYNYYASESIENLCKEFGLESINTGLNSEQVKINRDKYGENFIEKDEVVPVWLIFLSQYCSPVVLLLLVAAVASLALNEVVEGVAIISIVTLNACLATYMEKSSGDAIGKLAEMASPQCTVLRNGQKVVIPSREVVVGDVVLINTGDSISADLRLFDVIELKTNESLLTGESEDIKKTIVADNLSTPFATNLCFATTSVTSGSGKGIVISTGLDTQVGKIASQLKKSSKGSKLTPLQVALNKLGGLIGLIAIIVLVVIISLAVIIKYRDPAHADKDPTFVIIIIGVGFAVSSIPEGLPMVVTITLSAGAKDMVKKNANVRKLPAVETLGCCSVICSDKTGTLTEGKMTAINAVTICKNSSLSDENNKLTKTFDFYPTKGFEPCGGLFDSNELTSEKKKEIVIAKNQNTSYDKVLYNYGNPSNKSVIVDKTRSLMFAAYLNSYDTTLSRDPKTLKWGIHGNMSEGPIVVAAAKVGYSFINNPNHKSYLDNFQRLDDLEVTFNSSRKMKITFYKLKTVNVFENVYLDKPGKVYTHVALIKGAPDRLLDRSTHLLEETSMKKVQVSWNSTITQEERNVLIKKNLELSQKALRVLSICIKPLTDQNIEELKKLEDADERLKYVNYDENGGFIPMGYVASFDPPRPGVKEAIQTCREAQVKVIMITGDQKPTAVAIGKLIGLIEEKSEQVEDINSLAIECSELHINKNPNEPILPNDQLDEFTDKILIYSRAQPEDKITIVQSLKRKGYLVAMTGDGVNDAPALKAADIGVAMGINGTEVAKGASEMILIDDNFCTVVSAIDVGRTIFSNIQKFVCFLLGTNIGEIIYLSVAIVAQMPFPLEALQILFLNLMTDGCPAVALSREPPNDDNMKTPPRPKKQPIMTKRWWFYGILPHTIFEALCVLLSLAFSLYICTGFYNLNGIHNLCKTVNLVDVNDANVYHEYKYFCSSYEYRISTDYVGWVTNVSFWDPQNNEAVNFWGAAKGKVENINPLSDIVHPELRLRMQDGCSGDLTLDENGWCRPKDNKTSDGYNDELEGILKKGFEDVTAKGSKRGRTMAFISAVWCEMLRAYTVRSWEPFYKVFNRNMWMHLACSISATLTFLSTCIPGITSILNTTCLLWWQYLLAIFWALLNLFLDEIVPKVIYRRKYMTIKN

Plasmodium falciparum [16] = assay: Antiplasmodial activity against W454-resistant population 1 Plasmodium falciparum 3D7 harboring Plasmodium falciparum ATP4 L928F mutant by LDH assay; assay type: functional, organism-based
Plasmodium falciparum [17] = assay: Antiplasmodial activity against W454-resistant population 3 Plasmodium falciparum 3D7 harboring Plasmodium falciparum ATP4 L928F mutant by LDH assay; assay type: functional, organism-based
Plasmodium falciparum [18] = assay: Antiplasmodial activity against multidrug-resistant Plasmodium falciparum Dd2 harboring plasmodium falciparum ATP4 G358S mutant by SYBR green staining based analysis; assay type: functional, organism-based
HepG2 [19] = assay: Cytotoxicity against human HepG2 cells; assay type: functional
Plasmodium falciparum [20] = assay: Antiplasmodial activity against Plasmodium falciparum 3D7 infected in human […] cells incubated for 72 hrs; assay type: functional, organism-based; details: 3D7, 72 h
Plasmodium falciparum [21] = assay: Antiplasmodial activity against N-(2,6-difluorophenyl)-2-(6-(5-methyl-1,3,4-oxadiazol-2-yl)-1H-indol-1-yl)acetamide-resistant Plasmodium falciparum Dd2 harbouring ATP4 genome with 2.8 fold CNV by SYBR green staining based analysis; assay type: functional, organism-based
Plasmodium falciparum [22] = assay: Antimalarial activity against synchronized-ring stage Plasmodium falciparum 3D7 assessed as reduction in parasitemia at 10 times EC50 measured at 72 hrs post-treatment by LDH assay; assay type: functional, organism-based
In short: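 Parasite reduction ratio assay in P. falciparum 3D7 with an LDH read-out. Means and SDs were taken from three replicate experiments.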

Plasmodium falciparum [23] = assay: Antiplasmodial activity against W454-resistant population 2 Plasmodium falciparum 3D7 harboring Plasmodium falciparum ATP4 L928F mutant by LDH assay; assay type: functional, organism-based
[24] = target: T2, P-type sodium-transporting ATPase4 (Plasmodium falciparum (isolate 3D7)) (UniProt A0A143ZZK9); assay: Inhibition of Plasmodium falciparum 3D7 ATP4 assessed as increase in Na+ concentration in parasite cytosol upto 1000 nM measured for 60 mins; assay type: subcellular
T2 sequence (whole entry): T1 sequence (A0A143ZZK9 whole entry)

Plasmodium falciparum [25] = assay: Antiplasmodial activity against multi-drug resistant Plasmodium falciparum Dd2; assay type: functional, organism-based
Plasmodium falciparum [26] = assay: Antiplasmodial activity against multidrug-resistant Plasmodium falciparum Dd2 harboring plasmodium falciparum ATP4 I398F/P990R/D1247Y mutant by SYBR green staining based analysis; assay type: functional, organism-based
Plasmodium knowlesi = assay: Antiplasmodial activity against wild type Plasmodium knowlesi YH1 incubated for 30 hrs by SYBR staining based flow cytometry assay; assay type: functional, organism-based; details: YH1, 30 h
Plasmodium falciparum [27] = assay: Antiplasmodial activity against multidrug resistant Plasmodium falciparum W2mef incubated for 48 hrs by SYBR staining based fluorometer assay; assay type: functional, organism-based
Plasmodium falciparum [28] = assay: Antimalarial activity against trophozoite stage Plasmodium falciparum 3D7 assessed as reduction in parasitemia at 10 times EC50 incubated for 24 hrs by SYBR Green dye based analysis; assay type: functional, organism-based
Plasmodium falciparum [29] = assay: Antiplasmodial activity against Plasmodium falciparum 3D7 infected in human […] cells; assay type: functional, organism-based
Plasmodium falciparum [30] = assay: Antiplasmodial activity against N-(2,6-difluorophenyl)-2-(6-(5-methyl-1,3,4-oxadiazol-2-yl)-1H-indol-1-yl)acetamide-resistant Plasmodium falciparum Dd2 harboring plasmodium falciparum ATP4 F156L mutant by SYBR green staining based analysis; assay type: functional, organism-based
[31] = Lipophilicity, logD of compound at pH 7.4 by shake-flask method; assay type: physicochemical; details: buffer
Plasmodium falciparum [32] = assay: Antiplasmodial activity against Plasmodium falciparum 3D7 infected in RBC assessed as reduction in parasite growth measured for 8 hrs by Giemsa-staining based microscopic analysis; assay type: functional, organism-based
In short: (§2)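 Giemsa-stained thin smears were read at 8 h and the percentages of extracellular and intracellular parasites counted, compared with untreated parasites at 0 h.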

[33] = Metabolic stability in mouse liver microsome assessed as intrinsic clearance; assay type: ADME; details: microsomes
[34] = Metabolic stability in human liver microsome assessed as intrinsic clearance; assay type: ADME; details: microsomes
Plasmodium falciparum [35] = assay: Antiplasmodial activity against Plasmodium falciparum 3D7 infected in RBC assessed as reduction in extracellular parasite growth measured for 8 hrs by Giemsa-staining based microscopic analysis; assay type: functional; design: scale not given: the % may be the effect or the level left; in short: as §2
[36] = Metabolic stability in rat hepatocyte […] assessed as intrinsic clearance measured per 10^6 cells; assay type: ADME, cell-based; details: hepatocytes
[37] = Aqueous solubility in PBS buffer at pH 7.4; assay type: physicochemical

Row | Compound | EC50 (Plasmodium falciparum [1]) [nM] | CC50 (HepG2 [6]) [nM] | Activity (Plasmodium falciparum [10]) | EC50 (Plasmodium falciparum [12]) [nM] | EC50 (Plasmodium falciparum [13]) [nM] | EC50 (Plasmodium falciparum [14]) [nM] | IC50 [15] [nM] | EC50 (Plasmodium falciparum [16]) [nM] | EC50 (Plasmodium falciparum [17]) [nM] | EC50 (Plasmodium falciparum [18]) [nM] | CC50 (HepG2 [19]) [nM] | EC50 (Plasmodium falciparum [20]) [nM] | EC50 (Plasmodium falciparum [21]) [nM] | EC50 (Plasmodium falciparum [23]) [nM] | inhibition [24] | EC50 (Plasmodium falciparum [26]) [nM] | also measured
1 | Cc1nc(-c2ccc3ccn(CC(=O)Nc4ccccc4Cl)c3c2)no1 | 955 | – | – | – | – | – | – | – | – | – | – | – | – | – | – | – | CC50 at 48 h [2]: > 40000 nM
2 | Cc1nnc(-c2ccc3ccn(CC(=O)Nc4ccc(F)cc4F)c3c2)o1 | 4250 | > 40000 | – | – | – | – | – | – | – | – | – | – | – | – | – | – | EC50 (Plasmodium falciparum [3]): 30 nM; EC50 (Plasmodium falciparum [4]): 142 nM; EC50 (Plasmodium falciparum [5]): 16 nM; EC50 (Plasmodium falciparum [7]): 25 nM; EC50 (Plasmodium falciparum [8]): 30 nM; EC50 (Plasmodium falciparum [9]): 28 nM
3 | CCc1nnc(-c2ccc3ccn(CC(=O)Nc4cc(OC)c(OC)c(OC)c4)c3c2)o1 | – | – | Active | 7400 | 241 | 7200 | ~400 | 1940 | 1800 | 1370 | > 40000 | 123 | 290 | 1990 | Active | 238 | EC50 (Plasmodium falciparum [11]): 381 nM; Activity (Plasmodium falciparum [22]): Active; EC50 (Plasmodium falciparum [25]): 320 nM; EC50 (Plasmodium knowlesi): 431 nM; EC50 (Plasmodium falciparum [27]): 272 nM; Activity (Plasmodium falciparum [28]): Active
4 | Cc1nnc(-c2ccc3ccn(CC(=O)Nc4ccccc4Cl)c3c2)o1 | 667 | > 40000 | Active | 3600 | 786 | 5000 | ~400 | > 10000 | > 10000 | 1280 | > 40000 | 569 | 901 | > 10000 | Active | 2540 | EC50 (Plasmodium falciparum [29]): 667 nM; EC50 (Plasmodium falciparum [30]): 1160 nM; logD [31]: 3.1; Activity (Plasmodium falciparum [32]): Active; intrinsic clearance (CLint) [33]: 410 µL/min/mg; intrinsic clearance (CLint) [34]: > 462 µL/min/mg; Activity (Plasmodium falciparum [35]): 3.5%; intrinsic clearance (CLint) [36]: > 92 uL/min/10^6 cells; solubility kinetic [37]: 10.9 µM (≈ 4 µg/mL)
